Several values for one entry are separate records, joined by “and”; a condition that tells them apart may be missing. Identical values can stand only once. Like-named read-outs stand apart in the source and are kept apart here.
Assays:
[1] = tested on: voltage-gated Na+ channels in CAD cells; assay type: cell-based; settings: for Maximal fraction of current unavailable by depolarization: 20 mV, control 0.42 ± 0.02
[2] = tested on: voltage-gated Na+ channels in CAD cells; assay type: cell-based
How it was run: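 Steady-state fast inactivation in whole-cell clamped CAD cells used a 500 ms conditioning pulse. Test compound ranged 0.3–500 μM; control was DMSO vehicle. Recordings were taken 3–4 min after break-in and compared with drug-free cells. V1/2 and k came from single Boltzmann fits of each recording, averaged as mean ± SEM. n = 7 for V1/2, n = 6 for τinact. Student's t-test vs DMSO.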

site 2 sodium channel = assay: Site 2 sodium channel binding; settings: 10 μM, Cerep, data not shown
[3] = tested on: voltage-gated Na+ channels in CAD cells; assay: Frequency; assay type: cell-based; settings: 10 Hz; for Pulse in the train at which use-dependent block was first observed: 30-pulse train
How it was run: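 CAD cells were whole-cell clamped at −80 mV and given a train of 30 pulses (20 ms to −10 mV) at 10 Hz, with test compound (100, 8.5 or 15 μM) or control. Available current was the peak at pulse N divided by the pulse 1 peak. 5–7 cells per condition, averaged ± SEM.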

[4] = tested on: voltage-gated Na+ channels in CAD cells; assay: Development of inhibition/slow inactivation of Na+ currents in CAD cells; assay type: cell-based; settings: vehicle 0.52 ± 0.09
[5] = tested on: voltage-gated Na+ channels in CAD cells; assay: Recovery of Na+ channels from inactivation/block in CAD cells; assay type: cell-based; settings: vs control
How it was run: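 CAD cells under whole-cell clamp, test compound (100, 8.5 or 15 μM) or control. Cells were held at −120 mV and depolarized to 0 mV, for 5 s (slow inactivation) or a 10 ms prepulse. They were then returned to −120 mV for a variable recovery interval before a test step to 0 mV. Sweeps ran at 0.5 Hz for short recoveries and slower for longer ones.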

[6] = tested on: tibial-nerve injury (TNI) mechanical hypersensitivity; assay: Tibial-nerve injury; assay type: in vivo, Sprague–Dawley rats; settings: rats, 10 mg/kg i.p.
[7] = tested on: formalin-induced pain, chronic (late-phase) inflammatory pain; assay: Formalin-induced pain model; assay type: in vivo; settings: mouse, i.p., the lower the percent the more effective the compound
[8] = tested on: voltage-gated Na+ channels in CAD cells; settings: earlier study; cited from earlier work
[9] = tested on: voltage-gated Na+ channels in CAD cells; settings: 30 μM; cited from earlier work
E18 rat cortical neurons = assay: KCl-induced Ca2+ influx, Fura-2 imaging; assay type: cell-based; settings: 100 μM, 46.5 mM KCl

COC[C@@H](NC(C)=O)C(=O)NCc1ccc(COc2ccccc2F)cc1 [(R)-10]
Fold lower IC50 for slow inactivation compared with (R)-4 (85 μM) [1]: 16 fold | Maximal fraction of current unavailable by depolarization ([1]; 100 μM): 0.90 ± 0.007 | Shift in V1/2 of fast inactivation in the hyperpolarizing direction ([2]; 100 μM): 17.6 mV | Displacement, site 2 sodium channel binding (site 2 sodium channel): 31–46%

COC[C@@H](NC(C)=O)C(=O)NCc1ccc(OCc2cccc(F)c2)cc1 [(R)-7]
Fraction of current available at −50 mV ([1]; 30 μM, vs cells without drug): significantly decreased the fraction of current available | Maximal fraction of current unavailable by depolarization ([1]; 30 μM): 0.91 ± 0.01 | Time constant for inactivation (τinact) ([2]; 0.3 μM, DMSO 1.32 ± 0.12 ms): 0.73 ± 0.05 ms | Shift in V1/2 of fast inactivation in the hyperpolarizing direction ([2]; 30 μM): ~ 21.4 mV and 21.4 mV | V1/2 value for fast inactivation ([2]; 30 μM, DMSO −63.2 ± 0.9 mV): −84.6 ± 1.2 mV | Peak current lower than control at the last pulse (pulse 30) ([3]; 8.5 μM): 40% | Pulse in the train at which use-dependent block was first observed ([3]; 8.5 μM): 3 pulse | Fraction of current available at 8 s prepulse duration ([4]; 8.5 μM): 0.20 ± 0.04 | Time course of recovery from the 10-ms depolarization ([5]; 8.5 μM): slight slowing | Recovery kinetics after 5 s depolarization (slow inactivation induced) ([5]; 8.5 μM, significant between 100 ms to 2 s): slowed recovery kinetics | Reversal of tactile hypersensitivity ([6]; 14 days after TNI, 1 hour after administration): ~ 90% | Mechanical withdrawal thresholds 24 hours after injection ([6]; four weeks after TNI, 24 hours): returned to pre-drug levels | Protection vs control, chronic (late-phase) inflammatory pain ([7]; 15 mg/kg): 44%

COC[C@@H](NC(C)=O)C(=O)NCc1ccc(-c2cccc(F)c2)cc1 [(R)-11]
Maximal fraction of current unavailable by depolarization ([1]; 30 μM): 0.94 ± 0.004 | Shift in V1/2 of fast inactivation in the hyperpolarizing direction ([2]; 30 μM): 8.0 mV | Peak current lower than control at the last pulse (pulse 30) ([3]; 15 μM): 45% | Pulse in the train at which use-dependent block was first observed ([3]; 15 μM): 3 pulse | Fraction of current available at 8 s prepulse duration ([4]; 15 μM): 0.12 ± 0.04 | Time course of recovery from the 10-ms depolarization ([5]; 15 μM): not different from control | Recovery kinetics after 5 s depolarization (slow inactivation induced) ([5]; 15 μM, significant between 100 ms to 2 s): slowed recovery kinetics | Protection vs control, chronic (late-phase) inflammatory pain ([7]; 12 mg/kg): 97% | Displacement, site 2 sodium channel binding (site 2 sodium channel): 31–46%

COC[C@@H](NC(C)=O)C(=O)NCc1ccccc1 [(R)-4, Lacosamide, reference compound]
Peak current lower than control at the last pulse (pulse 30) ([3]; 100 μM): ~ 9% | Pulse in the train at which use-dependent block was first observed ([3]; 100 μM): ~19 pulse | Fraction of current available at 8 s prepulse duration ([4]; 100 μM): 0.32 ± 0.01 | Time course of recovery from the 10-ms depolarization ([5]; 100 μM): not different from control | Recovery kinetics after 5 s depolarization (slow inactivation induced) ([5]; 100 μM, significant between 100–512 ms): slowed recovery kinetics | Inhibition of peak Na+ currents [8]: ~ 40% | Shift in V1/2 of fast inactivation [9]: 0.7 mV

COC[C@H](NC(C)=O)C(=O)NCc1ccc(OCc2cccc(F)c2)cc1 [(S)-7]
Fraction of current available at −50 mV ([1]; 500 μM (highest dose)): reduced the available current but not to the extent observed with (R)-7 | Potential above which (more depolarized) slow inactivation was observed ([1]; 5 s conditioning prepulses): > −80 mV | Maximal fraction of current unavailable by depolarization ([1]; 500 μM): 0.76 ± 0.02 | Shift in V1/2 of fast inactivation in the hyperpolarizing direction ([2]; 500 μM): 19.9 mV

COC[C@H](NC(C)=O)C(=O)NCc1ccccc1 [(S)-4]
Inhibition of Ca2+ amplitude (KCl-induced Ca2+ influx) (E18 rat cortical neurons): 13.74 ± 1.26% | Inhibition of peak Na+ currents [8]: no inhibition
